Like-named read-outs stand apart in the source and are kept apart here.
Key:
RARβ = biological target: T1, RARβ (Homo sapiens, UniProt P10826); test: Transactivation competition assay; format: cell-based; conditions: HeLa cells, 10^−7M ATRA, increasing concentrations of retinoid, 24 hours
T1 sequence (P10826 1-455): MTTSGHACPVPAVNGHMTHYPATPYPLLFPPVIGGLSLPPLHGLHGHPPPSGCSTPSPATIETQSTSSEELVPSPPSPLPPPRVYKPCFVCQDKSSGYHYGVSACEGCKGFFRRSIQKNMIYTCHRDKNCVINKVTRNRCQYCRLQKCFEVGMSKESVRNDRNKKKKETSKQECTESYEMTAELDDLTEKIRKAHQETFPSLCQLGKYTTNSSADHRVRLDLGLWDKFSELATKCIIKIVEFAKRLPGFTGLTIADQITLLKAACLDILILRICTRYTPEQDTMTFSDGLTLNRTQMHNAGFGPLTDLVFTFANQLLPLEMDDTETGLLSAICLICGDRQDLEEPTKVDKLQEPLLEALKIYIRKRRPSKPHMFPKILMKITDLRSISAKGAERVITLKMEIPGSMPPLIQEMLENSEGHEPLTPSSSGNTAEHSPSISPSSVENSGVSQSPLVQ
In short: (§1)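 HeLa cells were cotransfected with receptor/CAT reporter constructs plus a constant β-galactosidase plasmid as internal control. Cells were incubated with submaximal ATRA (10–7 M) plus increasing concentrations of test compound, and CAT expression was measured after 24 h. Dilution medium without retinoid served as vehicle control and ATRA as positive control.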

RARs [1] = conditions: concomitantly transfected RARs; cited from earlier work
spermatogenesis in mice [2] = test: Oral administration, effect on spermatogenesis in mice; format: in vivo, CD1 mice; conditions: for Morphology of caudal epididymides: oral 10 mg/kg for 7 days; for Morphology of caudal epididymides / Epididymal sperm motility: 1-month post-treatment; for Testicular weight compared with control: oral 2 and 10 mg/kg for 7 days, mean±SD of five mice; for Effect on spermatogenesis (testis morphology): oral 2.0 and 10 mg/kg for 7 days, one-month after dosing; for Epididymal sperm motility: oral, 7 days
In short: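 Male CD1 mice received test compound by oral gavage daily at 2 or 10 mg/kg for 7 days; controls got vehicle alone for 7 days. Body weight was monitored throughout. One month post-treatment, testes were collected and weighed (mean ± SD, five mice per regimen; […] Student's t-test vs age-matched controls). Testes and epididymides were sectioned for histology with tubule staging.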

RARγ = biological target: T2, RARγ (Homo sapiens, UniProt P13631); test: Transactivation competition assay; format: cell-based; conditions: HeLa cells, 10^−7M ATRA, increasing concentrations of retinoid, 24 hours
T2 sequence (P13631 1-454): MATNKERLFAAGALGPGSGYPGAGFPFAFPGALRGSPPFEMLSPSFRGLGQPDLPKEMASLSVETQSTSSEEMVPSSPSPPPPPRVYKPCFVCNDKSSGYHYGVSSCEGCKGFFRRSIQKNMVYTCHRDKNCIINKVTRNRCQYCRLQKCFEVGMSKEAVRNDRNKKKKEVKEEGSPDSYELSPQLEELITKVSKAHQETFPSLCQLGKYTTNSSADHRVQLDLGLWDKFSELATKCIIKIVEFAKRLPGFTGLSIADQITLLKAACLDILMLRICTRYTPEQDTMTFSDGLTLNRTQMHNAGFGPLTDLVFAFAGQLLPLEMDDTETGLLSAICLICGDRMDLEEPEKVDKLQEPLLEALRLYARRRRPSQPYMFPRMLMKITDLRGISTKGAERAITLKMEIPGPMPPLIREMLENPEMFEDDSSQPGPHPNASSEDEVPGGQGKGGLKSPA
In short: as §1

spermatogenesis in mice [3] = test: IV and IP administration, effect on spermatogenesis in mice; format: in vivo, CD1 mice
In short: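 Male CD1 mice dosed daily with test compound at 10 mg/kg by IV (for 3, 6 or 7 days; n = 2 for 6 and 7 days) or IP (7 days), against vehicle-only controls. Testes taken […] were sectioned and examined histologically for spermatid alignment and release in tubules. Reversibility was assessed by testis histology 4 weeks post-treatment.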

RARs [4] = test: Transactivation assay; format: cell-based; conditions: concomitantly transfected RARs
spermatogenesis in mice [5] = conditions: oral, low levels; cited from earlier work

SMILES	Competition of ATRA-induced CAT expression, RARβ (RARβ)	Induction of RARE-CAT reporter expression by compound alone (RARs [1])	Morphology of caudal epididymides (spermatogenesis in mice [2])	Testicular weight compared with control (spermatogenesis in mice [2])	Effect on spermatogenesis (testis morphology) (spermatogenesis in mice [2])	Epididymal sperm motility (spermatogenesis in mice [2])	Competition of ATRA-induced CAT expression, RARγ (RARγ)	Effect on spermatid alignment and sperm release (spermatogenesis in mice [3]; IV 10 mg/kg for 6 and 7 days, one-day post-treatment)	Effect on spermatogenesis 4-weeks post-treatment (reversibility) (spermatogenesis in mice [3]; IV, 4-weeks post-treatment)	Induction of RARE-CAT reporter expression by compound alone (RARs [4])	Effect on spermatogenesis in mice (spermatogenesis in mice [5])	Side-effects in mice (spermatogenesis in mice [5])
Cc1ccc(C2=CCC(C)(C)c3ccc(C(=O)Nc4ccc(C(=O)O)cc4)cc32)cc1 [compound 2]	minimal activity	did not, by themselves, induce reporter expression	appeared normal	No significant differences	no effect on spermatogenesis	normal motility	minimal activity	Acute disruptive effects	No effect on spermatogenesis	–	–	–
CC1(C)CC=C(c2cnc3ccccc3c2)c2cc(C(=O)Nc3ccc(C(=O)O)cc3)ccc21 [compound 3]	minimal activity	–	appeared normal	No significant differences	no effect on spermatogenesis	normal motility	minimal activity	–	–	did not, by themselves, induce reporter expression	–	–
CC1(C)CC=C(c2ccccc2)c2cc(/C=C/c3ccc(C(=O)O)cc3)ccc21 [compound 1]	–	–	–	–	–	–	–	–	–	–	inhibited spermatogenesis	without any observable side-effects

Source: PMC3770188 (ACS medicinal chemistry letters, 2013)
